# Measurements reported in ChEMBL document CHEMBL2157987, “Benzimidazole bearing oxadiazole and triazolo-thiadiazoles nucleus: design and synthesis as anticancer agents” (2012).
# Tests used:
# Type in all cases: functional
# NCI-H460 = experiment: Cytotoxicity against human NCI-H460 cells after 48 hrs by SRB assay; details: NCI-H460, 48 h
# Method in brief: (§1)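 Five-dose NCI-60 panel screen: cells grown in RPMI 1640 with 5% FBS and 2 mM L-glutamine, preincubated 24 h at 37 °C, 5% CO2. Five 10-fold dilutions, 0.01–100 µM, applied for 48 h. Fixed with cold TCA (10% final), stained with 0.4% SRB, absorbance read at 515 nm. GI50, TGI and LC50 were taken from log concentration versus % growth curves using time-zero plates.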
# OVCAR-8 = experiment: Cytotoxicity against human OVCAR8 cells after 48 hrs by SRB assay; details: OVCAR-8, 48 h; method in brief: as §1
# SF-268 = experiment: Cytotoxicity against human SF268 cells after 48 hrs by SRB assay; details: SF-268, 48 h; method in brief: as §1
# PC-3 = experiment: Cytotoxicity against human PC3 cells after 48 hrs by SRB assay; details: PC-3, 48 h; method in brief: as §1
# HL-60(TB) = experiment: Cytotoxicity against human HL-60(TB) cells after 48 hrs by SRB assay; details: HL-60, 48 h
# Method in brief: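 Human tumour line grown in RPMI 1640 with 5% FBS and 2 mM L-glutamine. Cells were plated and held 24 h at 37 °C/5% CO2 before dosing, and time-zero plates were TCA-fixed. Five 10-fold concentrations (0.01–100 µM) were added from DMSO stock and incubated 48 h. Cells were TCA-fixed, stained with 0.4% SRB and read at 515 nm. Values were calculated from growth curves relative to time-zero and control.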
# RXF 393 = experiment: Cytotoxicity against human RXF393 cells after 48 hrs by SRB assay; details: RXF 393, 48 h; method in brief: as §1
# CCRF-CEM = experiment: Cytotoxicity against human CCRF-CEM cells after 48 hrs by SRB assay; method in brief: as §1
# ACHN = experiment: Cytotoxicity against human ACHN cells after 48 hrs by SRB assay; method in brief: as §1
# CAKI-1 = experiment: Cytotoxicity against human Caki1 cells after 48 hrs by SRB assay; details: CAKI-1, 48 h; method in brief: as §1
# K562 = experiment: Cytotoxicity against human K562 cells after 48 hrs by SRB assay; details: K562, 48 h; method in brief: as §1
# HCT-116 = experiment: Cytotoxicity against human HCT116 cells after 48 hrs by SRB assay; details: HCT-116, 48 h; method in brief: as §1
# MDA-MB-231 = experiment: Cytotoxicity against human MDA-MB-231 cells after 48 hrs by SRB assay; details: MDA-MB-231, 48 h; method in brief: as §1
# SK-MEL-5 = experiment: Cytotoxicity against human SK-MEL-5 cells after 48 hrs by SRB assay; details: SK-MEL-5, 48 h; method in brief: as §1
# NCI-H23 = experiment: Cytotoxicity against human NCI-H23 cells after 48 hrs by SRB assay; details: NCI-H23, 48 h; method in brief: as §1
# SN12C = experiment: Cytotoxicity against human SN12C cells after 48 hrs by SRB assay
# Method in brief: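 Cells were grown in RPMI 1640 with 5% FBS and 2 mM L-glutamine, then held 24 h at 37 °C and 5% CO2 before dosing. TCA-fixed time-zero plates were kept. Compound was dissolved in DMSO and given at five 10-fold dilutions for 48 h. Cells were fixed with cold TCA (10% final), stained with 0.4% SRB and read at 515 nm. GI50, TGI and LC50 came from Ti/Tz/control growth formulas.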
# HOP-62 = experiment: Cytotoxicity against human HOP62 cells after 48 hrs by SRB assay; details: HOP-62, 48 h; method in brief: as §1
# A498 = experiment: Cytotoxicity against human A498 cells after 48 hrs by SRB assay; details: A498, 48 h; method in brief: as §1
# Malme-3M = experiment: Cytotoxicity against human MALME-3M cells after 48 hrs by SRB assay; method in brief: as §1
# DU-145 = experiment: Cytotoxicity against human DU145 cells after 48 hrs by SRB assay; details: DU-145, 48 h; method in brief: as §1
# [1] = read-out: LC50 (the source's name)
# [2] = read-out: pLC50 (the source's name) (converted)
structure (smiles),measurement,setting,value
Nc1cc(Br)c(-c2nnc(CCC(=O)c3nc4ccccc4[nH]3)o2)c(Br)c1,GI50,NCI-H460,3.98 µM
same,CC50,NCI-H460; [1],> 100 µM
same,TGI,NCI-H460; read-out: TGI,20.1 µM
same,CC50,NCI-H460; [2],> 100 µM
same,TGI,NCI-H460; read-out: pTGI (converted),20 µM
same,GI50,OVCAR-8,21.4 µM
same,CC50,OVCAR-8; [1],> 100 µM
same,TGI,OVCAR-8; read-out: TGI,> 100 µM
same,CC50,OVCAR-8; [2],> 100 µM
same,TGI,OVCAR-8; read-out: pTGI,> 100 µM
same,GI50,SF-268,5.13 µM
same,CC50,SF-268; [1],> 100 µM
same,TGI,SF-268; read-out: TGI,81.6 µM
same,CC50,SF-268; [2],> 100 µM
same,TGI,SF-268; read-out: pTGI (converted),81.3 µM
same,GI50,PC-3,3.09 µM
same,LC50 (concentration killing 50% of cells),PC-3; read-out: LC50,> 100 µM
same,TGI,PC-3; read-out: TGI,> 100 µM
same,LC50 (concentration killing 50% of cells),PC-3; read-out: pLC50 (converted),> 100 µM
same,TGI,PC-3; read-out: pTGI,> 100 µM
same,GI50,HL-60(TB),3.47 µM
same,CC50,HL-60(TB); [1],> 100 µM
same,TGI,HL-60(TB); read-out: TGI,> 100 µM
same,CC50,HL-60(TB); [2],> 100 µM
same,TGI,HL-60(TB); read-out: pTGI,> 100 µM
same,GI50,RXF 393,12.9 µM
same,CC50,RXF 393; [1],> 100 µM
same,TGI,RXF 393; read-out: TGI,58.6 µM
same,CC50,RXF 393; [2],> 100 µM
same,TGI,RXF 393; read-out: pTGI (converted),58.9 µM
same,GI50,CCRF-CEM,3.8 µM
same,CC50,CCRF-CEM; [1],> 100 µM
same,TGI,CCRF-CEM; read-out: TGI,> 100 µM
same,CC50,CCRF-CEM; [2],> 100 µM
same,TGI,CCRF-CEM; read-out: pTGI,> 100 µM
same,GI50,ACHN,47.9 µM
same,LC50,ACHN; read-out: LC50,> 100 µM
same,TGI,ACHN; read-out: TGI,> 100 µM
same,LC50,ACHN; read-out: pLC50 (converted),> 100 µM
same,TGI,ACHN; read-out: pTGI,> 100 µM
same,GI50,CAKI-1,20 µM
same,LC50,CAKI-1; read-out: LC50,> 100 µM
same,TGI,CAKI-1; read-out: TGI,> 100 µM
same,LC50,CAKI-1; read-out: pLC50 (converted),> 100 µM
same,TGI,CAKI-1; read-out: pTGI,> 100 µM
same,GI50,K562,2.88 µM
same,CC50,K562; [1],> 100 µM
same,TGI,K562; read-out: TGI,> 100 µM
same,CC50,K562; [2],> 100 µM
same,TGI,K562; read-out: pTGI,> 100 µM
same,GI50,HCT-116,8.32 µM
same,CC50,HCT-116; [1],> 100 µM
same,TGI,HCT-116; read-out: TGI,> 100 µM
same,CC50,HCT-116; [2],> 100 µM
same,TGI,HCT-116; read-out: pTGI,> 100 µM
same,GI50,MDA-MB-231,10.2 µM
same,LC50,MDA-MB-231; read-out: LC50,> 100 µM
same,TGI,MDA-MB-231; read-out: TGI,86.8 µM
same,LC50,MDA-MB-231; read-out: pLC50 (converted),> 100 µM
same,TGI,MDA-MB-231; read-out: pTGI (converted),87.1 µM
same,GI50,SK-MEL-5,14.1 µM
same,CC50,SK-MEL-5; [1],> 100 µM
same,TGI,SK-MEL-5; read-out: TGI,> 100 µM
same,CC50,SK-MEL-5; [2],> 100 µM
same,TGI,SK-MEL-5; read-out: pTGI,> 100 µM
same,GI50,NCI-H23,3.24 µM
same,CC50,NCI-H23; [1],> 100 µM
same,TGI,NCI-H23; read-out: TGI,36.4 µM
same,CC50,NCI-H23; [2],> 100 µM
same,TGI,NCI-H23; read-out: pTGI (converted),36.3 µM
same,GI50,SN12C,29.5 µM
same,CC50,SN12C; [1],> 100 µM
same,TGI,SN12C; read-out: TGI,> 100 µM
same,CC50,SN12C; [2],> 100 µM
same,TGI,SN12C; read-out: pTGI,> 100 µM
same,GI50,HOP-62,23.4 µM
same,CC50,HOP-62; [1],> 100 µM
same,TGI,HOP-62; read-out: TGI,> 100 µM
same,CC50,HOP-62; [2],> 100 µM
same,TGI,HOP-62; read-out: pTGI,> 100 µM
same,GI50,A498,0.661 µM
same,CC50,A498; [1],> 100 µM
same,TGI,A498; read-out: TGI,10.5 µM
same,CC50,A498; [2],> 100 µM
same,TGI,A498; read-out: pTGI (converted),10.5 µM
same,GI50,Malme-3M,2.04 µM
same,CC50,Malme-3M; [1],> 100 µM
same,TGI,Malme-3M; read-out: TGI,17.2 µM
same,CC50,Malme-3M; [2],> 100 µM
same,TGI,Malme-3M; read-out: pTGI (converted),17.4 µM
same,GI50,DU-145,5.37 µM
same,LC50 (50% lethal concentration),DU-145; read-out: LC50,> 100 µM
same,TGI,DU-145; read-out: TGI,53.5 µM
same,LC50 (50% lethal concentration),DU-145; read-out: pLC50 (converted),> 100 µM
same,TGI,DU-145; read-out: pTGI (converted),53.7 µM
